ChEMBL document CHEMBL1129607, “Paracyclophanes: a novel class of water-soluble inhibitors of HIV proteinase” (J Med Chem, 1996)
pIC50, pKi: −log10 of the molar value. In brackets after ≈: the same amount, converted by molar mass.

Columns and labels:
[1] = molecular target: T1, Human immunodeficiency virus type 1 protease (Human immunodeficiency virus 1, UniProt Q72874); experiment: Inhibition of HIV-1 proteinase was assayed in infected MT-4 cells; type: cell-based, MT4
[2] = Aqueous solubility in phosphate buffer of pH 7.4
[3] = system: Human immunodeficiency virus 1; experiment: Antiviral activity against HIV-1 IIIB induced cytopathic effect in de novo infected MT-4 cells; type: functional, organism-based; conditions: Human immunodeficiency virus 1, MT4
Summary of the method: (§1)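 MT4 cells were infected de novo with HIV-1 IIIB or HIV-2 EHO, and compound was added after adsorption. Mock-infected cells were run in parallel. After 5 days, viability was read spectrophotometrically by in situ MTT reduction.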

Cathepsin D = Cathepsin D (Homo sapiens, UniProt P07339); experiment: The compound was tested for inhibition of Human Cathepsin D
Cathepsin D, sequence (P07339 65-162 limits assumed): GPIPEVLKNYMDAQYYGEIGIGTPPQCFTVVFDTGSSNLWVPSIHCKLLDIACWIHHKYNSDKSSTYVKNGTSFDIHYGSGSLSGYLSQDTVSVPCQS
Cathepsin D, sequence (P07339 169-412 limits assumed): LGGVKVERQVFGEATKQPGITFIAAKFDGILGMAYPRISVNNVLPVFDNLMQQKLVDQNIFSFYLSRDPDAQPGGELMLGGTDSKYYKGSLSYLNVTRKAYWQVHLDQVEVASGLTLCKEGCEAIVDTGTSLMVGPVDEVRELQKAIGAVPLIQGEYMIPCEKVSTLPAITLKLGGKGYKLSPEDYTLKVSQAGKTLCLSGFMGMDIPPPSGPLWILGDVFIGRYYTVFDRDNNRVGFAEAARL

[4] = Area Under Curve was measured by ploting the graph between concentration verses time; type: ADME
Summary of the method: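 Female Balb/c mice (n = 2 per time point) were fasted 24 h before and throughout the study, with water ad libitum. Compound was given by oral gavage at 125 mg/kg in a microemulsion formulation. Plasma levels were measured by solid-phase extraction and HPLC.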

MT4 [5] = experiment: Antiviral activity against HIV-2 induced cytopathic effect in de novo infected MT-4 cells; type: functional, cell-based; conditions: Homo sapiens; summary of the method: as §1
[6] = molecular target: T1, Human immunodeficiency virus type 1 protease; experiment: Compound was tested for inhibition of HIV-1 protease was assayed in infected MT-4 cells; type: cell-based, MT4
MT4 [7] = experiment: Antiviral activity for inhibition of HIV-2 proteinase was assayed in infected MT-4 cells; type: functional, cell-based; conditions: Homo sapiens
[8] = Inhibitory concentration against HIV-2 strain MS infected T4 lymphocytes; type: functional, cell-based
Summary of the method: (§2)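 T4-lymphocytes were purified from healthy donor human […] and stimulated with PHA. Cells were infected with HIV-1 IIIB or HIV-2 MS and kept in IL-2 medium. Compound was added after stimulation and virus adsorption. Every 3-4 days, half the supernatant was replaced with fresh IL-2 medium containing compound.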

[9] = Inhibitory concentration against HIV-1 strain IIIB infected T4 lymphocytes; type: functional, cell-based; summary of the method: as §2

Row | SMILES | pKi [1] | pIC50 [3] | other results
1 | CC(C)[C@@H]1NC(=O)[C@@H]([C@H](O)[C@H](Cc2ccccc2)NC(=O)[C@@H](NC(=O)CSc2nncn2C)C(C)(C)C)NCc2ccc(cc2)OCCOCCNC1=O | 7.95 | < 5.52 | solubility [2]: 1710 µM (≈ 1310 µg/mL)
2 | CC(C)[C@@H]1NC(=O)[C@@H]([C@H](O)[C@H](Cc2ccccc2)NC(=O)[C@@H](NC(=O)OCc2ccccc2)C(C)(C)C)NCc2ccc(cc2)OCCOCCNC1=O | 8.10 | 7.82 | pIC50 (Cathepsin D): < 5.00; AUC [4]: 4.7 µM·h
3 | COc1ccc(CN[C@@H](C(=O)N[C@@H]2c3ccccc3C[C@H]2O)[C@H](O)[C@H](Cc2ccccc2)NC(=O)[C@@H](NC(=O)OCc2ccccc2)C(C)C)cc1 | – | 6.62 | pIC50 (MT4 [5]): 6.07; pIC50 (Cathepsin D): < 5.00; AUC [4]: 82.5 µM·h; pKi [6]: 8.02; solubility [2]: < 10 µM
4 | CC(C)[C@@H]1NC(=O)[C@@H]([C@H](O)[C@H](Cc2ccccc2)NC(=O)O[C@H]2CCOC2)NCc2ccc(cc2)OCCOCCOCCNC1=O | – | 6.70 | –
5 | CC(C)[C@H](NC(=O)OCc1ccccc1)C(=O)N[C@@H](Cc1ccccc1)[C@@H](O)[C@H]1NCc2ccc(cc2)OCCOCCNC(=O)[C@H](C(C)C)NC1=O | 8.10 | 7.68 | pIC50 (Cathepsin D): < 5.00
6 | CC(C)[C@@H]1NC(=O)[C@@H]([C@H](O)[C@H](Cc2ccccc2)NC(=O)OC(C)(C)C)NCc2cccc(c2)OCCOCCOCCNC1=O | 6.68 | 5.52 | –
7 | CC(C)[C@@H]1NC(=O)[C@@H]([C@H](O)[C@H](Cc2ccccc2)NC(=O)OC(C)(C)C)NCc2ccc(cc2)OCCCCNC1=O | – | 5.74 | pKi [6]: 7.77
8 | CC(C)[C@@H]1NC(=O)[C@@H]([C@H](O)[C@H](Cc2ccccc2)NC(=O)OC(C)(C)C)NCc2ccc(cc2)OCCOCCOCCOCCNC1=O | 7.63 | 5.93 | –
9 | CC(C)[C@H](NC(=O)OCc1ccccc1)C(=O)N[C@@H](Cc1ccccc1)[C@@H](O)[C@H]1NCc2ccc(cc2)OCCCCNC(=O)[C@H](C(C)C)NC1=O | – | 7.57 | –
10 | CC(C)[C@H](NC(=O)OCc1ccccc1)C(=O)N[C@@H](Cc1ccccc1)[C@@H](O)[C@H]1NCc2ccc(cc2)OCCOCCOCCOCCNC(=O)[C@H](C(C)C)NC1=O | – | 7.28 | –
11 | CC(C)[C@H](NC(=O)OCc1ccccc1)C(=O)N[C@@H](Cc1ccccc1)[C@@H](O)[C@H]1NCc2cccc(c2)OCCOCCOCCNC(=O)[C@H](C(C)C)NC1=O | 8.11 | 6.68 | –
12 | COc1ccc(CN[C@@H](C(=O)N[C@H](C(=O)NCc2nc3ccccc3[nH]2)C(C)C)[C@H](O)[C@H](Cc2ccccc2)NC(=O)[C@@H](NC(=O)OCc2ccccc2)C(C)C)cc1 | – | 7.54 | AUC [4]: < 0.4 µM·h; solubility [2]: < 10 µM

The remaining compounds from weak to strong by pIC50 [3], led by results:

Row | pKi [1] | pIC50 [3] | SMILES | other results
13 | – | 6.03 | CC(C)[C@@H]1NC(=O)[C@@H]([C@H](O)[C@H](Cc2ccccc2)NC(=O)OC(C)(C)C)NCc2cccc(c2)OCCOCCNC1=O | –
14 | 7.85 | 6.35 | CC(C)[C@@H]1NC(=O)[C@@H]([C@H](O)[C@H](Cc2ccccc2)NC(=O)OC(C)(C)C)NCc2ccc(cc2)OCCOCCNC1=O | –
15 | – | 6.47 | CC(C)[C@@H]1NC(=O)[C@@H]([C@H](O)[C@H](Cc2ccccc2)NC(=O)OC(C)(C)C)NCc2cccc(c2)OCCCCNC1=O | –
16 | – | 6.77 | CC(C)[C@@H]1NC(=O)[C@@H]([C@H](O)[C@H](Cc2ccccc2)NC(=O)OC(C)(C)C)NCc2ccc(cc2)OCCOCCOCCNC1=O | –
17 | 8.09 | 6.80 | CC(C)[C@@H]1NC(=O)[C@@H]([C@H](O)[C@H](Cc2ccccc2)NC(=O)O[C@H]2CCOC2)NCc2ccc(cc2)OCCOCCNC1=O | –
18 | – | 7.22 | CC(C)[C@H](NC(=O)OCc1ccccc1)C(=O)N[C@@H](Cc1ccccc1)[C@@H](O)[C@H]1NCc2cccc(c2)OCCOCCNC(=O)[C@H](C(C)C)NC1=O | –
19 | – | 7.54 | CC(C)[C@H](NC(=O)OCc1ccccc1)C(=O)N[C@@H](Cc1ccccc1)[C@@H](O)[C@H]1NCc2cccc(c2)OCCCCNC(=O)[C@H](C(C)C)NC1=O | –
20 | 8.16 | 7.80 | CC(C)[C@H](NC(=O)OCc1ccccc1)C(=O)N[C@@H](Cc1ccccc1)[C@@H](O)[C@H]1NCc2ccc(cc2)OCCOCCOCCNC(=O)[C@H](C(C)C)NC1=O | pIC50 (MT4 [7]): 7.43; pIC50 (Cathepsin D): < 5.00; AUC [4]: < 0.4 µM·h; pIC50 [8]: 7.77; pIC50 [9]: 8.51
